Assay results as given in ChEMBL document CHEMBL1141222, “Antitrypanosomal, antileishmanial, and antimalarial activities of quaternary arylalkylammonium 2-amino-4-chlorophenyl phenyl sulfides, a new class of trypanothione reductase inhibitor, and of N-acyl derivatives of 2-amino-4-chlorophenyl phenyl sulfide” (J Med Chem, 2005).
≈ marks a conversion by molar mass, not a printed value.

Key:
Trypanothione reductase [1] = target: T1, Trypanothione reductase (Trypanosoma cruzi, UniProt P28593); test: Inhibitory activity against trypanothione reductase from Trypanosoma cruzi using 0.12 mM TSST substrate
Outline: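 Recombinant T. cruzi TR overexpressed in E. coli JM109, homogeneous by SDS-PAGE. I50 read by interpolation from velocity vs inhibitor concentration, fitted to the linear competitive equation by nonlinear regression.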

Plasmodium falciparum = test: Antimalarial activity against Plasmodium falciparum 3D7; format: functional, organism-based
Outline: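 Asynchronous 3D7 cultures (65-75% rings) in RPMI 1640, 5% hematocrit, 0.5% parasitemia, 37 °C, 5% CO2; top final drug concentration 30. After 24 h, [3H]-hypoxanthine ([…]) added, then 48 h more. Plates freeze/thawed and harvested; uptake by scintillation counting; IC50 by curve fit.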

KB = test: Cytotoxicity in KB cells; format: functional, cell-based; settings: Homo sapiens
Trypanothione reductase [2] = target: T1, Trypanothione reductase; test: (§1) Mixed inhibition of trypanothione reductase from Trypanosoma cruzi using TSST substrate
Outline: (§2)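 E. coli JM109-expressed T. cruzi TR (3 µg/mL), 25 °C, 0.02 M HEPES pH 7.25 containing 0.15 M KCl, 1 mM EDTA and 0.1 mM NADPH. TSST as variable substrate at 30-240 µM against a series of inhibitor concentrations. Absorbance read at 340 nm. Ki and Ki′ obtained from Dixon, Lineweaver-Burk and Cornish-Bowden plots fitted to a mixed inhibition model.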

Leishmania donovani = test: Antileishmanial activity against Leishmania donovani HU3; format: functional, organism-based
Outline: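 Peritoneal exudate macrophages from CD1 mice (harvested 24 h after starch induction) held 24 h in RPMI1640 + 10% HIFCS, 37 °C, 5% CO2, then infected with hamster-spleen HU3 amastigotes at 5:1. After 24 h, drug exposure for 5 days (overlay replaced day 3), top 30 µg/mL, quadruplicate. Giemsa-stained slides scored microscopically; IC50 by curve fit. Pentostam positive control.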

Trypanosoma cruzi = test: Antitrypanosomal activity against Trypanosoma cruzi Tulahuan; format: functional, organism-based
[3] = test system: Trypanosoma brucei rhodesiense; test: Antitrypanosomal activity against Trypanosoma brucei rhodesiense STIB900; format: functional, organism-based
Outline: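 STIB900 bloodstream trypomastigotes in HMI-18 + 15% HIFCS, seeded at 2 × 10⁵/mL onto drug dilutions (top 30 µg/mL), 72 h at 37 °C, 5% CO2; pentamidine reference.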

[4] = target: Trypanothione reductase (Trypanosoma cruzi) (UniProt P28593); test: as §1; outline: as §2
Trypanothione reductase [5] = target: T1, Trypanothione reductase; test: Linear competitive inhibition of trypanothione reductase from Trypanosoma cruzi using TSST substrate
Trypanothione reductase [6] = target: T1, Trypanothione reductase; test: Linear competitive inhibition of trypanothione reductase from Trypanosoma cruzi using (ZCG.dmapa)2 substrate
[7] = target: T2, Glutathione reductase, mitochondrial (Homo sapiens, UniProt P00390); test: Inhibitory activity against human glutathione reductase at 0.5 mM
T2 sequence (P00390 whole entry): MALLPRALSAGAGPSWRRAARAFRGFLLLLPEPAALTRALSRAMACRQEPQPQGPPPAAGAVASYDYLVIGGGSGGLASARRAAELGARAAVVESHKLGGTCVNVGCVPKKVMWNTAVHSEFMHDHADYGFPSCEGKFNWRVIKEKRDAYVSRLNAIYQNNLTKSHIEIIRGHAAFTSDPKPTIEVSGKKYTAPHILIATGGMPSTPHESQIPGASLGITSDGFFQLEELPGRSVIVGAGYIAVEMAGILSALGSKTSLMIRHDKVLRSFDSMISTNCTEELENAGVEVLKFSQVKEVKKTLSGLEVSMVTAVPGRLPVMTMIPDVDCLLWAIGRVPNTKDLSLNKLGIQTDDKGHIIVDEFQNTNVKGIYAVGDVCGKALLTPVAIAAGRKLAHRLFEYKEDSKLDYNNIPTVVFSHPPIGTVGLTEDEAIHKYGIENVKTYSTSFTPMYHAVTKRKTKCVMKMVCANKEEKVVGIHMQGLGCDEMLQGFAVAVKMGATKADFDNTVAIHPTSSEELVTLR

Trypanothione reductase (Trypanosoma cruzi), sequence (P28593 whole entry, looked up): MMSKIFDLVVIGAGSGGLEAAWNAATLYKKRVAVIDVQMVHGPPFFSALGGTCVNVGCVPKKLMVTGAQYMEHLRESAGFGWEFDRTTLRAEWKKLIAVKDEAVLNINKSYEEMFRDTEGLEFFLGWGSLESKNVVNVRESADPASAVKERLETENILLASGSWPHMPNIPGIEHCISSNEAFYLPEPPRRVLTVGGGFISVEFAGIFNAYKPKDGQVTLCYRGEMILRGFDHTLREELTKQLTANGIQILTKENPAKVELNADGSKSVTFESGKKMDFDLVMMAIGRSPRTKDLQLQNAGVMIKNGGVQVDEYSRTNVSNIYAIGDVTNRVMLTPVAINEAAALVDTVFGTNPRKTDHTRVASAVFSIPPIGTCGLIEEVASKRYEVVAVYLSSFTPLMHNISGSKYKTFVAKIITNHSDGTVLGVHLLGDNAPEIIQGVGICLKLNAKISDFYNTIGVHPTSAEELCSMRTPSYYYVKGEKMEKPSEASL
T1 sequence (P28593 whole entry): as the sequence (P28593 whole entry, looked up) above

SMILES | IC50 (Trypanothione reductase [1]) [µM] | IC50 (Plasmodium falciparum) [mg/L] | IC50 (KB) [mg/L] | Ki (Trypanothione reductase [2]) [µM] | IC50 (Leishmania donovani) [mg/L] | IC50 (Trypanosoma cruzi) [mg/L] | IC50 [3] [mg/L] | Ki' [4] [µM] | IC50 (Trypanothione reductase [2]) [µM] | Ki (Trypanothione reductase [5]) [µM] | Ki (Trypanothione reductase [6]) [µM] | Ki [7]
CC(C)(C)c1ccc([N+](C)(C)CCCN)cc1 | 0.6 | > 30 | > 300 | 0.15 | > 30 | > 30 | > 30 |  |  |  |  | 
O=C(Nc1cc(Cl)ccc1Sc1ccccc1)c1ccccc1 |  | > 30 | 9 (≈ 26.5 µM) | 24.5 | > 30 | 19.8 (≈ 58.3 µM) | 8.7 (≈ 25.6 µM) | 37.7 | 49.6 |  |  | 
CCCC(=O)Nc1cc(Cl)ccc1Sc1ccccc1 |  | 19.1 (≈ 62.5 µM) | > 300 | 11.3 | > 30 | 9.4 (≈ 30.7 µM) | 14.2 (≈ 46.4 µM) | 42.6 | 30.5 |  |  | 
C[N+](C)(CCCN1c2ccccc2Sc2ccc(Cl)cc21)c1ccc(Cl)c(Cl)c1 |  | 0.47 | 3.5 | 0.44 | 4 | < 1.1 | 0.02 | 3.5 |  | 0.18 |  | 
CC(C)(C)c1ccc([N+](C)(C)CCCNc2cc(Cl)ccc2Sc2ccccc2)cc1 |  | 0.6 | 2.14 |  | 3.9 | < 1.1 | 0.01 |  |  | 2.67 | 6.5 | 
CC(C)(C)c1ccc([N+](C)(C)CCCN2c3ccccc3Sc3ccc(Cl)cc32)cc1 |  | 0.13 | 2.88 |  | 3.8 | < 1.1 | 0.02 |  |  | 0.57 | 66 | 
C[N+](C)(CCCNc1cc(Cl)ccc1Sc1ccccc1)c1ccccc1 |  |  |  |  |  |  |  |  |  |  | 14.2 | 
O=C(Nc1cc(Cl)ccc1Sc1ccccc1)c1ccc([N+](=O)[O-])cc1 |  | > 30 | 223 (≈ 579 µM) | 42.8 | > 30 | > 30 | > 30 | 12.9 | 44.5 |  |  | 
Nc1cc(Cl)ccc1Sc1ccccc1 |  | 11.3 (≈ 47.9 µM) | 47.9 (≈ 203 µM) | 150 | > 30 | 6.7 (≈ 28.4 µM) | 4.4 (≈ 18.7 µM) | 860 |  |  |  | 
C[N+](C)(CCCNc1cc(Cl)ccc1Sc1ccccc1)C(c1ccccc1)c1ccccc1 |  |  |  |  |  |  |  |  |  |  | 5.3 | 
CCC(=O)Nc1cc(Cl)ccc1Sc1ccccc1 |  | > 30 | 93.1 (≈ 319 µM) | 20 | > 30 | 18.3 (≈ 62.7 µM) | 11.3 (≈ 38.7 µM) | 29.3 | 31.6 |  |  | 
C[N+](C)(CCCNc1cc(Cl)ccc1Sc1ccccc1)c1ccc(OCc2ccccc2)cc1 |  |  |  |  |  |  |  |  |  |  | 6.6 | 
C[N+](C)(CCCNc1cc(Cl)ccc1Sc1ccccc1)c1ccc(Cl)c(Cl)c1 |  |  |  |  |  |  |  |  |  |  | 1.69 | Not Active
O=[N+]([O-])c1cc(Cl)ccc1Sc1ccccc1 |  | 15.6 (≈ 58.7 µM) | 43.1 (≈ 162 µM) |  | > 30 | 11.3 (≈ 42.5 µM) | 11.5 (≈ 43.3 µM) |  |  |  |  | 
O=C(Cc1ccccc1)Nc1cc(Cl)ccc1Sc1ccccc1 |  | 30 (≈ 84.8 µM) | > 300 | 24.6 | > 30 | > 30 | 7.4 (≈ 20.9 µM) | 35.9 | 36.8 |  |  | 
